Experimental data as given in ChEMBL document CHEMBL4138245, “Design and synthesis of novel quinacrine-[1,3]-thiazinan-4-one hybrids for their anti-breast cancer activity” (Eur J Med Chem, 2018).
The source made the active and inactive calls. The rule behind the calls is not given here.

Columns and labels:
[1] = Selectivity index, ratio of compound concentration for cell killing activity in human MCF10A cells to compound concentration for cell killing activity in human MDA-MB-453 cells; format: toxicity, cell-based; conditions: MCF10A cells versus MDA-MB-453 cells, read-out: Selectivity Index
[2] = Selectivity index, ratio of compound concentration for cell killing activity in human MCF10A cells to compound concentration for cell killing activity in human MCF7 cells; format: toxicity, cell-based; conditions: MCF10A cells versus MCF7 cells, read-out: Selectivity Index
[3] = test system: MCF-10A; assay: Antiproliferative activity against human MCF10A cells at 1 to 2 uM up to 96 hrs by SRB assay; format: cell-based
[4] = test system: MCF7; assay: Downregulation of Cyclin-B protein expression in human MCF7 cells at 2 uM after 24 to 72 hrs by Western blot method; format: functional, cell-based
[5] = test system: MCF7; assay: Inhibition of DNA replication in human MCF7 cells assessed as EdU incorporation at 2 uM pretreated for 48 hrs followed by EdU addition at final 45 mins of 48 hrs incubation time (reference value: 45 to 63%); format: functional; design: scale not given: the % may be the effect or the level left
[6] = test system: CAMA-1; assay: Antiproliferative activity against human CAMA1 cells assessed as compound concentration required to show complete inhibition of cell viability up to 96 hrs by SRB assay; format: functional
[7] = Selectivity index, ratio of compound concentration for cell killing activity in human 184B5 cells to compound concentration for cell killing activity in human NCI-H1975 cells; format: toxicity, cell-based; conditions: 184B5 cells versus NCI-H1975 cells, read-out: Selectivity Index
[8] = Selectivity index, ratio of compound concentration for cell killing activity in human 184B5 cells to compound concentration for cell killing activity in human BT474 cells; format: toxicity, cell-based; conditions: 184B5 cells versus BT474 cells, read-out: Selectivity Index
[9] = Selectivity index, ratio of compound concentration for cell killing activity in human 184B5 cells to compound concentration for cell killing activity in human PC3 cells; format: toxicity, cell-based; conditions: 184B5 cells versus PC3 cells, read-out: Selectivity Index
[10] = test system: MCF7; assay: Anticlonogenic activity against human MCF7 cells at 0.39 to 1.5 uM after 12 hrs by crystal violet staining based assay; format: functional, cell-based
Outline: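 Clonogenic assay: 1000 cells/well seeded, treated after overnight attachment for 12 h, then medium replaced and cells grown until control colonies were large enough; colonies stained with crystal violet.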

[11] = test system: MDA-MB-231; assay: Cell cycle arrest in human MDA-MB-231 cells assessed as accumulation at S phase at 2 uM after 48 hrs by propidium iodide staining based flow cytometry; format: functional
Outline: (§1)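 MCF7, MDA-MB231 and non-cancer 184B5 breast cells exposed to 2 μM for 48 h, then cell-cycle analysis by flow cytometry; duplicates, repeated three times.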

[12] = Selectivity index, ratio of compound concentration for cell killing activity in human MCF10A cells to compound concentration for cell killing activity in human PC3 cells; format: toxicity, cell-based; conditions: MCF10A cells versus PC3 cells, read-out: Selectivity Index
[13] = Selectivity index, ratio of compound concentration for cell killing activity in human 184B5 cells to compound concentration for cell killing activity in human BT20 cells; format: toxicity, cell-based; conditions: 184B5 cells versus BT20 cells, read-out: Selectivity Index
[14] = Selectivity index, ratio of compound concentration for cell killing activity in human MCF10A cells to compound concentration for cell killing activity in human CAMA1 cells; format: toxicity, cell-based; conditions: MCF10A cells versus CAMA1 cells, read-out: Selectivity Index
[15] = Selectivity index, ratio of compound concentration for cell killing activity in human 184B5 cells to compound concentration for cell killing activity in human MDA-MB-468 cells; format: toxicity, cell-based; conditions: 184B5 cells versus MDA-MB-468 cells, read-out: Selectivity Index
[16] = Selectivity index, ratio of compound concentration for cell killing activity in human 184B5 cells to compound concentration for cell killing activity in human CAMA1 cells; format: toxicity, cell-based; conditions: 184B5 cells versus CAMA1 cells, read-out: Selectivity Index
[17] = test system: MDA-MB-231; assay: Cell cycle arrest in human MDA-MB-231 cells assessed as accumulation at sub-G1 phase at 2 uM after 48 hrs by propidium iodide staining based flow cytometry; format: functional; outline: as §1
[18] = test system: MCF7; assay: Cell cycle arrest in human MCF7 cells assessed as DNA content at 2 uM after 48 hrs by BrdU incorporation assay (reference value: 29.4%); format: functional
[19] = Selectivity index, ratio of compound concentration for cell killing activity in human 184B5 cells to compound concentration for cell killing activity in human MDA-MB-453 cells; format: toxicity, cell-based; conditions: 184B5 cells versus MDA-MB-453 cells, read-out: Selectivity Index
[20] = test system: MCF7; assay: Antiproliferative activity against human MCF7 cells after 48 hrs by SRB assay; format: functional, cell-based; conditions: MCF7, 48 h
Outline: (§2)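 SRB assay: 5,000-10,000 cells/well plated, 24 h at 37 °C/5% CO2 before drug; seven concentrations from 100 μM down (two- to ten-fold serial dilutions, DMSO ≤0.1% final) for 48 h; TCA fixation (10% final, 60 min, 4 °C), 0.4% SRB in 1% acetic acid, solubilized in 10 mM Tris base, absorbance 515-564 nm; growth = (Ti−Tz)/(C−Tz)×100; IC50 from sigmoidal variable-slope fit; triplicates, ≥2 independent experiments.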

[21] = test system: BT-474; assay: Antiproliferative activity against human BT474 cells assessed as compound concentration required to show complete inhibition of cell viability up to 96 hrs by SRB assay; format: functional
[22] = test system: MDA-MB-231; assay: Antiproliferative activity against human MDA-MB-231 cells after 48 hrs by SRB assay; format: functional, cell-based; conditions: MDA-MB-231, 48 h; outline: as §2
[23] = biological target: Serine/threonine-protein kinase Chk2 (Homo sapiens) (UniProt O96017); assay: Induction of CHK2 phosphorylation at T68 residue in human MCF7 cells at 2 uM after 12 to 48 hrs by Western blot method; format: cell-based
[24] = test system: MCF7; assay: Cell cycle arrest in human MCF7 cells assessed as DNA content at 2 uM after 24 hrs by BrdU incorporation assay (reference value: 32.9%); format: functional
[25] = test system: MCF7; assay: Cell cycle arrest in human MCF7 cells assessed as DNA content at 2 uM after 6 hrs by BrdU incorporation assay (reference value: 31.6%); format: functional
[26] = biological target: Serine/threonine-protein kinase mTOR (Homo sapiens) (UniProt P42345); assay: Inhibition of mTOR pathway in human MCF7 cells assessed as reduction in S6K phosphorylation at Ser371 residue at 2 uM after 6 to 24 hrs by Western blot method; format: cell-based
[27] = test system: 184B5; assay: Antiproliferative activity against human 184B5 cells after 48 hrs by SRB assay; format: cell-based; conditions: 184B5, 48 h; outline: as §2
[28] = test system: PC-3; assay: Antiproliferative activity against human PC3 cells assessed as compound concentration required to show complete inhibition of cell viability up to 96 hrs by SRB assay; format: functional
[29] = test system: BT-20; assay: Antiproliferative activity against human BT20 cells assessed as compound concentration required to show complete inhibition of cell viability up to 96 hrs by SRB assay; format: functional
[30] = Selectivity index, ratio of compound concentration for cell killing activity in human MCF10A cells to compound concentration for cell killing activity in human BT474 cells; format: toxicity, cell-based; conditions: MCF10A cells versus BT474 cells, read-out: Selectivity Index
[31] = test system: MDA-MB-453; assay: Antiproliferative activity against human MDA-MB-453 cells assessed as compound concentration required to show complete inhibition of cell viability up to 96 hrs by SRB assay; format: functional

Serine/threonine-protein kinase Chk2 (Homo sapiens), sequence (O96017 whole entry): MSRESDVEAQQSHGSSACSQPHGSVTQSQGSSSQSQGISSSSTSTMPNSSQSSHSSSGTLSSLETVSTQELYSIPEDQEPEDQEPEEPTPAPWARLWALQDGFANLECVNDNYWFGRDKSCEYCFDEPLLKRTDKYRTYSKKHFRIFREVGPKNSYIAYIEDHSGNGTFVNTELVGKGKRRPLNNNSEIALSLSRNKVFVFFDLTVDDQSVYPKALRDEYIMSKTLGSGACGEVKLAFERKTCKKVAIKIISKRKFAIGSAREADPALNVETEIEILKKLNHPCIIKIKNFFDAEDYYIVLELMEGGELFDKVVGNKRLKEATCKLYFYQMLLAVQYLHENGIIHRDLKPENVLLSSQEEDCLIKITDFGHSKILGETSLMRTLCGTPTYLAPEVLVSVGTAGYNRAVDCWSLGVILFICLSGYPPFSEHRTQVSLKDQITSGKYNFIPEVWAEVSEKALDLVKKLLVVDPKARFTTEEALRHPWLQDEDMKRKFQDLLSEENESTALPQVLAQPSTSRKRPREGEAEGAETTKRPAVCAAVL

COc1ccc2nc3cc(Cl)ccc3c(NCCCN3C(=O)CCSC3c3cccs3)c2c1 (stereo unspecified)
selectivity ratio [1]: 3 to 6
selectivity ratio [2]: 3 to 6
Activity [3]: Non-Toxic
Activity [4]: Active
Activity [5]: 5%
Activity [6]: 2 µM
selectivity ratio [7]: 3 to 6
selectivity ratio [8]: 3 to 6
selectivity ratio [9]: 3 to 6
Activity [10]: Active
Activity [11]: Active
selectivity ratio [12]: 3 to 6
selectivity ratio [13]: 3 to 6
selectivity ratio [14]: 3 to 6
selectivity ratio [15]: 3 to 6
selectivity ratio [16]: 3 to 6
Activity [17]: Active
Activity [18]: 0.9%
selectivity ratio [19]: 3 to 6
IC50 [20]: 690 nM
Activity [21]: 1 µM
IC50 [22]: 2800 nM
Activity [23]: inactive
Activity [24]: 0.7%
Activity [25]: 3.7%
inhibition [26]: inactive
IC50 [27]: 4960 nM
Activity [28]: 2 µM
Activity [29]: 1 µM
selectivity ratio [30]: 3 to 6
Activity [31]: 2 µM
